One compound from ChEMBL document CHEMBL4229344 (Eur J Med Chem, 2018) can be followed below.

Assay [1] concerns the target Atypical kinase COQ8B, mitochondrial (Homo sapiens) (UniProt Q96D53). Kind of assay: Binding affinity to wild-type human full length ADCK4 (M1 to S544 residues) expressed in bacterial expression system assessed as residual binding level at 1 uM by Kinomescan method relative to control. The method in brief: (§1)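 KINOMEscan competition binding against 468 purified kinases/mutants, test compound at 1 µM; residual binding relative to control.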

Assay [2] deals with Receptor tyrosine-protein kinase erbB-4 (Homo sapiens) (UniProt Q15303). Description: Binding affinity to wild-type human partial length ERBB4 (L690 to K994 residues) expressed in bacterial expression system assessed as residual binding level at 1 uM by Kinomescan method relative to control.
Receptor tyrosine-protein kinase erbB-4 (Homo sapiens), sequence (Q15303 whole entry, the tested form may be a part): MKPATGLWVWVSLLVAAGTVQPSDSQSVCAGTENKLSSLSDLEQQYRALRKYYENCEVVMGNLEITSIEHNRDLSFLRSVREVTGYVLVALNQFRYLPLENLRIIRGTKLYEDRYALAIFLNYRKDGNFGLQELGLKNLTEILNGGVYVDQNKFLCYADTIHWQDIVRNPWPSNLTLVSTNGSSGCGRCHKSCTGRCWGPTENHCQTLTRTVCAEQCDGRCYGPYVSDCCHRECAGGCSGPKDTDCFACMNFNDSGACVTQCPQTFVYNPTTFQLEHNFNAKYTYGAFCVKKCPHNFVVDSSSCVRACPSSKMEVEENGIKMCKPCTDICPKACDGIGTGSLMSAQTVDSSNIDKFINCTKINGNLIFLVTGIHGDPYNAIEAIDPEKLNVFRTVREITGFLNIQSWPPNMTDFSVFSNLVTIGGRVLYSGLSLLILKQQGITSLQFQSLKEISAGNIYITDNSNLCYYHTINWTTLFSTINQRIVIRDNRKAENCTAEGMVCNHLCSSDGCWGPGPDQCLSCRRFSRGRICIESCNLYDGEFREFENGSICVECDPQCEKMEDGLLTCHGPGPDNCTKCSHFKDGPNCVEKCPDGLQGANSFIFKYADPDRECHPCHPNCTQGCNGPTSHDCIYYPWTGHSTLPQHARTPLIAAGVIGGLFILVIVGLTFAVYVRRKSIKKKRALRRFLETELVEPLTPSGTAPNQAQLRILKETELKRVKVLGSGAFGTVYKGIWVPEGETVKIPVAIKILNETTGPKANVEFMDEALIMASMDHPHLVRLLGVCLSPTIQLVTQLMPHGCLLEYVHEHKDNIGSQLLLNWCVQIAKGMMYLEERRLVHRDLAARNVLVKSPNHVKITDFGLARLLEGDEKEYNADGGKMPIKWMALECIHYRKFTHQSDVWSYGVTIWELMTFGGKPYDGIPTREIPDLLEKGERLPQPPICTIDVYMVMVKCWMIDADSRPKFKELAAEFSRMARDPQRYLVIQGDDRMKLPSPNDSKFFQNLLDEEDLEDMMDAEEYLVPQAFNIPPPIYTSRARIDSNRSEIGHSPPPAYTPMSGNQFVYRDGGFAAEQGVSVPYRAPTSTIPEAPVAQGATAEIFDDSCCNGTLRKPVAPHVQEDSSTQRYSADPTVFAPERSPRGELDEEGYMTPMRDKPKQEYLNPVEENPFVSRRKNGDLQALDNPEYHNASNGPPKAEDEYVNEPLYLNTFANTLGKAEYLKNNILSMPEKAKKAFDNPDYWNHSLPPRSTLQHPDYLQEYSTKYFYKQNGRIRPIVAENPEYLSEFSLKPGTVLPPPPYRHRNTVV
Assay [3] concerns the target Ribosomal protein S6 kinase alpha-3 (Homo sapiens) (UniProt P51812). Description: Binding affinity to wild-type human partial length C-terminal RSK2 kinase domain 2 (V402 to S715 residues) expressed in mammalian expression system assessed as residual binding level at 1 uM by Kinomescan method relative to control.
Assay [4] addresses Serine/threonine-protein kinase Nek3 (Homo sapiens) (UniProt P51956). Description: Binding affinity to wild-type human full length NEK3 (M1 to R506 residues) expressed in mammalian expression system assessed as residual binding level at 1 uM by Kinomescan method relative to control. In short, it runs like this:
as §1

Assay [5] deals with Phosphatidylinositol 4,5-bisphosphate 3-kinase catalytic subunit alpha isoform (Homo sapiens), P42336 [E542K]. Description: Binding affinity to human partial length PIK3CA E542K mutant (R108 to N1068 residues) expressed in mammalian expression system assessed as residual binding level at 1 uM by Kinomescan method relative to control. The method in brief:
(§2)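 Kinome-wide single-concentration binding screen (KINOMEscan) at 1 μM against a panel of 468 purified kinases and mutants. Read-out is relative binding of each kinase compared with control. Selectivity across the panel was summarised as an S(10) score.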

Assay [6] addresses Receptor tyrosine-protein kinase erbB-2 (Homo sapiens) (UniProt P04626). Description: Binding affinity to wild-type human partial length ERBB2 (K646 to V1225 residues) expressed in mammalian expression system assessed as residual binding level at 1 uM by Kinomescan method relative to control.
Assay [7] concerns the target Calcium/calmodulin-dependent protein kinase type II subunit beta (Homo sapiens) (UniProt Q13554). Description: Binding affinity to wild-type human partial length CAMK2B (M1 to Q380 residues) expressed in bacterial expression system assessed as residual binding level at 1 uM by Kinomescan method relative to control.
Assay [8] relates to Phosphatidylinositol 4,5-bisphosphate 3-kinase catalytic subunit alpha isoform (Homo sapiens), P42336 [I800L]. Description: Binding affinity to human partial length PIK3CA I800L mutant (R108 to N1068 residues) expressed in mammalian expression system assessed as residual binding level at 1 uM by Kinomescan method relative to control. The method in brief:
as §2

Ribosomal protein S6 kinase alpha-3 (Homo sapiens), sequence (P51812 whole entry, the tested form may be a part): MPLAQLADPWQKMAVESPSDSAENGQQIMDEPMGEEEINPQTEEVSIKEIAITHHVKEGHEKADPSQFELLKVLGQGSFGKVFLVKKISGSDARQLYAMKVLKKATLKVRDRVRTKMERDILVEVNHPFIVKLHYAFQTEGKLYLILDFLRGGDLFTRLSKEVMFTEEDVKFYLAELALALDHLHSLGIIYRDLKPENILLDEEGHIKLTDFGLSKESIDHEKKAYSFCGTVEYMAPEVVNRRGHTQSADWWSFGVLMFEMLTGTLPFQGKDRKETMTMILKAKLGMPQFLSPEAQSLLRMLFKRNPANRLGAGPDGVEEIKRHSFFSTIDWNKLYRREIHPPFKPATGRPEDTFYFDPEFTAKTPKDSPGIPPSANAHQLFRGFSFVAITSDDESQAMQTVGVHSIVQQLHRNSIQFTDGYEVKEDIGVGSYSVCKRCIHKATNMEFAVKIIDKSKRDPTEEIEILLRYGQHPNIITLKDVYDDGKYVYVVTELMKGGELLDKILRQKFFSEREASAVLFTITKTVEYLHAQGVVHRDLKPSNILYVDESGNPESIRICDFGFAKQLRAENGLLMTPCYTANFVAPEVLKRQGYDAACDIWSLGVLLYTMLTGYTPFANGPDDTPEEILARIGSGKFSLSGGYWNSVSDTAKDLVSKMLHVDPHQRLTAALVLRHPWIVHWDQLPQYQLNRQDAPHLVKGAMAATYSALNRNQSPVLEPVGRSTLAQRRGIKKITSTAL
Phosphatidylinositol 4,5-bisphosphate 3-kinase catalytic subunit alpha isoform (Homo sapiens), P42336 [E542K], sequence (P42336 whole entry E542K, the tested form may be a part, canonical isoform): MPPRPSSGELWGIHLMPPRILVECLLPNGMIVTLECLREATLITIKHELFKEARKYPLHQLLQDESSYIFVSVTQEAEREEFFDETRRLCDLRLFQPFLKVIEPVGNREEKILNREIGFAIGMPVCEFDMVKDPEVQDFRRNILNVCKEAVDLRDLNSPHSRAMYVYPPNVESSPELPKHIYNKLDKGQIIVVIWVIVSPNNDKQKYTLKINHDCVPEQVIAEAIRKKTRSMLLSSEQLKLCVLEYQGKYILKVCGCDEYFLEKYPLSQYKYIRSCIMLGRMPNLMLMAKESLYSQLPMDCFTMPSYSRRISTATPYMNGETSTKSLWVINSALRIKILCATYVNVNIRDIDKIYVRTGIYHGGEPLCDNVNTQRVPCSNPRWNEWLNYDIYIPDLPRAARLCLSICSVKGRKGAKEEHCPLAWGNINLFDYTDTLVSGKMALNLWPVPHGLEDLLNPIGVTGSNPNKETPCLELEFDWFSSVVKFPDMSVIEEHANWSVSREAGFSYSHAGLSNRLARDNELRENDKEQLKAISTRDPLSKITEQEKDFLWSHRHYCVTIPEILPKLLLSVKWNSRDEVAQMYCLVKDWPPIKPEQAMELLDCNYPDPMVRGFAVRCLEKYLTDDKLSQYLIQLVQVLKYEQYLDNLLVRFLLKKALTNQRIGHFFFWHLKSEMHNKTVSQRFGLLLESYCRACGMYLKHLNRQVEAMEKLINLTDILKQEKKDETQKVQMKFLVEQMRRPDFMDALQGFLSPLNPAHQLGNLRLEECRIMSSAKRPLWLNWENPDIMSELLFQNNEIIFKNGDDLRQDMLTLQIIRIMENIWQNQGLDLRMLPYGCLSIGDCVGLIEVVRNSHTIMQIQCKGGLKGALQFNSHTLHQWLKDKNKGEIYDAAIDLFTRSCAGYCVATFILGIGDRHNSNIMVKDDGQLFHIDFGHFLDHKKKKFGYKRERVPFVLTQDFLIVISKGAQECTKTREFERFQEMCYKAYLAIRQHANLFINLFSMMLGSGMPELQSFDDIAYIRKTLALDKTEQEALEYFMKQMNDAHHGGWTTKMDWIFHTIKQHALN
Calcium/calmodulin-dependent protein kinase type II subunit beta (Homo sapiens), sequence (Q13554 whole entry, the tested form may be a part, canonical isoform): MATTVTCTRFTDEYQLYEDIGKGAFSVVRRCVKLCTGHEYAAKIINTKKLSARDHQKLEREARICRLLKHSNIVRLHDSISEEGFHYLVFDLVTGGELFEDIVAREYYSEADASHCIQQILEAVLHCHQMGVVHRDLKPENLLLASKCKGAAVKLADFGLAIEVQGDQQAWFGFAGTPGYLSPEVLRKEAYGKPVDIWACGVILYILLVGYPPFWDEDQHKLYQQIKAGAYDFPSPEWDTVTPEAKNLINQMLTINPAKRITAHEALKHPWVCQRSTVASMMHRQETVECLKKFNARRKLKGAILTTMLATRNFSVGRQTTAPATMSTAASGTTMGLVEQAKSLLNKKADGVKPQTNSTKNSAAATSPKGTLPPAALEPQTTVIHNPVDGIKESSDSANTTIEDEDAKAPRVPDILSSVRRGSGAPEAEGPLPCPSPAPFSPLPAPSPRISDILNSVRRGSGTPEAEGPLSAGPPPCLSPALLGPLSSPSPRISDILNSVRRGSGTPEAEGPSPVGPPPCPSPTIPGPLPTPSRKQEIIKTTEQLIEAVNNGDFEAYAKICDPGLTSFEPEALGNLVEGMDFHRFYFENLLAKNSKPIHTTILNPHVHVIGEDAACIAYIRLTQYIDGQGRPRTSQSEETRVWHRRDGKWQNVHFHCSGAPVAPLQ
Atypical kinase COQ8B, mitochondrial (Homo sapiens), sequence (Q96D53 whole entry, the tested form may be a part): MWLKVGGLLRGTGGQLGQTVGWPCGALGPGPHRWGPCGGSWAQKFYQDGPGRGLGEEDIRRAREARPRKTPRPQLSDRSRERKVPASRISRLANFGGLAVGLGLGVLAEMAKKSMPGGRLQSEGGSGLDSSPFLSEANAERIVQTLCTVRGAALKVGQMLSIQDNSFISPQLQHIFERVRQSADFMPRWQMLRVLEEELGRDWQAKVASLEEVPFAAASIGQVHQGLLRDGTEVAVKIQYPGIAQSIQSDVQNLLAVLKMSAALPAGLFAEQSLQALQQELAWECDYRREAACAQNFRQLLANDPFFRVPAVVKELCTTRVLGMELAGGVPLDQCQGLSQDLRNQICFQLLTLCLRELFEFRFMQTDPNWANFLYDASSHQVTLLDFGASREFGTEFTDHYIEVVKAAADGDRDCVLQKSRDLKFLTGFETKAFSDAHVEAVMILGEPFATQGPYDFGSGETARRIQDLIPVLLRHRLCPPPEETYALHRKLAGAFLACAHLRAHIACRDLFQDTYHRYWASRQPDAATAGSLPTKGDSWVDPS
Serine/threonine-protein kinase Nek3 (Homo sapiens), sequence (P51956 whole entry, the tested form may be a part): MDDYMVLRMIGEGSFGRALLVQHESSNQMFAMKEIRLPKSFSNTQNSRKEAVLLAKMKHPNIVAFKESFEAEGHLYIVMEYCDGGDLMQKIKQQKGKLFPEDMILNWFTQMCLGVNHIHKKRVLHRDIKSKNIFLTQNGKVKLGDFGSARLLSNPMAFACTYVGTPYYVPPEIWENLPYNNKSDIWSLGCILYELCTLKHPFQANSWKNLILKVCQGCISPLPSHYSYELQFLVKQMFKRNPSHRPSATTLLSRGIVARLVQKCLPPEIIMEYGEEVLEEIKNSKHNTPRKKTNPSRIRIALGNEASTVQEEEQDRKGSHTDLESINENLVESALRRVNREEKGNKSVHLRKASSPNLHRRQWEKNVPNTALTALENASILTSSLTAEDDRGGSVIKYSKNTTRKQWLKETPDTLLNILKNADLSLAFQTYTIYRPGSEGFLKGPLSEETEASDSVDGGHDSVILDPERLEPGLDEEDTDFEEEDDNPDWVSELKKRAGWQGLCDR

Take `Cc1ccc(NC(=O)c2ccc(CN(CCN(C)C)C(=O)c3cccnc3)cc2)cc1Nc1nccc(-c2cccnc2)n1`: the Activity in assay [1] was determined as 94%; in assay [2], 85%; in assay [3] it was 100%; in assay [4], 73%; in assay [5] it was 83%; in assay [6], 85%. Besides, the Activity was 99% in assay [7] and 79% in assay [8].
